Rows were chosen to be rich in hits. Some 4% of all compounds tested hit in one or more screens of this group.
MT stabilizer: microtubule stabilizers in HeLa cells, primary screen, imaging, high-content imaging | AID 2205, 2009 | % tubulin-high responders, % at 10 µM | actives 0.83% (n = 200,000) | HeLa tubulin immunostaining HCS, 24 h; share of cells brighter than vehicle mean+2SD;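 active = plate Z-score above 3 for both tubulin-high and condensed-nucleus cell shares, with cell loss under 80%, at 10 µM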;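 note: anti alpha tubulin signal scored within the nucleus-defined area of each cell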
bCat nuc transl: modulators of beta-catenin nuclear translocation, primary screen, imaging, HeLa cells, immunofluorescence, high-content | nuclear translocation activity, % at 5 µM | actives 0.3% (n = 190,000);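 active = nuclear translocation activity above 50% at 5 µM, with a well cell count of 50 or more; inconclusive = wells under 50 cells across six images, flagged as toxic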;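 note: per-cell ratio of nuclear to cytoplasmic median beta-catenin stain intensity; plate controls were DMSO negative control for no effect and GSK-3 inhibitor IX positive control for full effect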
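Technique: fluorescence imaging of beta-catenin antibody stain plus DAPI / Material: human HeLa cell line / Incubation: compound treatment 24 h, 37°C, 5% CO2 / Read-out basis: % activation of per-cell nuclear versus cytoplasmic median beta-catenin signal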
WT yeast gro inh: growth inhibition of WT strain, primary screen, mitochondrial fusion inhibitor project, WT and mutant strains, chemical genetic; mitochondrial fusion phenotypic screen; inhibition, % at 10 µM; actives 2.1% (n = 190,000); in the data active = inhibition above about 58%; tested in S. cerevisiae
Cl transport mod: KCC2 cotransporter modulators, thallium flux, primary screen, cell-based, HEK293 KCC2, FluoZin-2 fluorescence, MLSMR; Solute carrier family 12 member 5 (Homo sapiens), Q9H2X9; KCC2 cells, thallium flux FluoZin-2 fluorescence; B-score of Tl+ flux slope (higher = more flux/activation; lower = inhibition) at 10 µM; actives 2.2% (n = 190,000); AID 1456, 2008;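 active = thallium flux slope and its plate-corrected score both differing from the plate sample mean at a set confidence after two filtering rounds, in either direction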;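 note: slope of fluorescence scaled to starting intensity during 10 to 20 s after thallium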
Target sequence (Q9H2X9 whole entry, looked up): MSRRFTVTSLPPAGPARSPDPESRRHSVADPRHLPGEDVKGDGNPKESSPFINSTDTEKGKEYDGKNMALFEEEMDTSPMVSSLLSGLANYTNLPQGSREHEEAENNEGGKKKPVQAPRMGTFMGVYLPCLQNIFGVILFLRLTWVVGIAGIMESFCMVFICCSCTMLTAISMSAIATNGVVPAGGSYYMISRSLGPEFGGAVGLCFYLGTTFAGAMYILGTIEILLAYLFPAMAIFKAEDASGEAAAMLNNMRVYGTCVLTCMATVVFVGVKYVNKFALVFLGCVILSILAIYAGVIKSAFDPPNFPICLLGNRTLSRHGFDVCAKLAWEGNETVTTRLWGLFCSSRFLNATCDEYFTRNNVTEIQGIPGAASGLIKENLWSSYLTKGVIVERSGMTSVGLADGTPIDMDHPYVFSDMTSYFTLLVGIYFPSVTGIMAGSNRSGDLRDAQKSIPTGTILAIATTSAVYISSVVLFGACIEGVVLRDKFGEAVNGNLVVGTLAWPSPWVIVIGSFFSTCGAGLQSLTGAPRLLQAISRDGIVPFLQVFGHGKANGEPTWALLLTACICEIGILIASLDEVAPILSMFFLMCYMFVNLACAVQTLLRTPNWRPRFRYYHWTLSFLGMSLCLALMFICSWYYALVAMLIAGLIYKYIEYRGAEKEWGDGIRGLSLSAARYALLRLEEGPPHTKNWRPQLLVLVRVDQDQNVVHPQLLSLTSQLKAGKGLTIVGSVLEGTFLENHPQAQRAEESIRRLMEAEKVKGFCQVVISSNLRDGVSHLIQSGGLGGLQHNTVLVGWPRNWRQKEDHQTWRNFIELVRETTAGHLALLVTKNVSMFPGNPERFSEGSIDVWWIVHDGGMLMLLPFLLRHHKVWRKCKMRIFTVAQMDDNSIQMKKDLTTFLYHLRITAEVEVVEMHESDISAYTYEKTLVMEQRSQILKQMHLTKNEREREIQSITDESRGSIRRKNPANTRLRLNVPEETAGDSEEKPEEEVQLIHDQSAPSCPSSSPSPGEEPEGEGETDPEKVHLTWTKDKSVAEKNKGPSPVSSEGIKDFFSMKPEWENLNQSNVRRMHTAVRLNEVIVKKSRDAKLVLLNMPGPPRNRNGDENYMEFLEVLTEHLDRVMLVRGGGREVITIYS
Pf gametocyte: late stage P. falciparum gametocyte viability inhibitors, primary screen, ATP luminescence, HTS | P. falciparum stage V gametocytes, 24 h | inhibition, % at 10.9 µM | actives 0.065% (n = 150,000) | AID 743093, 2013;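 active = inhibition above the mean plus 3 SD of compounds within the control limits, set per campaign, cut at about 38% in these data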;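 note: 0% = DMSO wells and 100% = medium only without gametocytes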
KCC2 secondary: KCC2 modulators in sodium-free buffer, confirmation, cell-based, HEK293 KCC2, thallium flux, secondary assay. normalised thallium flux (F/F0 slope) at 10 µM. FluoZin2 fluorescence; stronger effect = higher value. actives 15% (n = 3,700). shares compounds with Cl transport mod. AID 1713, 2009;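 active = thallium flux slope above the same plate's solvent-only control mean plus 3 SD; inconclusive = the two replicate wells disagree; inactive = no significant difference from solvent-only control wells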
KCC2 bumet counter: thallium flux persisting under bumetanide in KCC2 cells, confirmation, counter-screen for KCC2 modulator project, cell-based, HEK293 KCC2, FluoZin2, secondary assay 3; shares compounds with Cl transport mod; normalized thallium flux at 10 µM; HEK293-KCC2 + bumetanide/ouabain; stronger effect = higher value; actives 49% (n = 3,700);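 active = thallium entry rate above the same plate's blocked-transporter control wells by more than 3 SD; inconclusive = the two repeat wells disagree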;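 note: raw slope of fluorescence over initial fluorescence between 10 and 20 s after thallium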
KCC2 sec2: KCC2 modulators without ouabain present, confirmation, cell-based, HEK293 KCC2, thallium flux, FluoZin2, secondary assay 2 | shares compounds with Cl transport mod | AID 1715, 2009 | actives 23% (n = 3,700) | thallium flux FluoZin2 fluorescence; actives lie on both sides; F/F0 rise rate, 10–20 s post-thallium | normalized thallium flux at 10 µM;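 active = thallium flux slope more than 3 SD above or below the plate's solvent-only control mean, mostly below; inconclusive = the two repeat wells disagreed; inactive = no significant shift from solvent-only controls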;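 note: raw slope with 0.1% DMSO as baseline and bumetanide as block control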
HEK293 Tl flux: thallium flux modulation in parental HEK cells, confirmation, counter-screen for KCC2 modulator project, cell-based, counterscreen 1; shares compounds with Cl transport mod; HEK293 parental cells, thallium flux FluoZin2, ouabain; baseline-ratio fluorescence slope, 10–20 s after thallium; thallium flux rate (normalised fluorescence) at 10 µM; actives 46% (n = 3,700); AID 1716, 2009;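 active = thallium flux rate significantly above the same plate's solvent-only control wells, beyond their mean plus 3 SD; inconclusive = the two replicate wells gave conflicting results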
KCC2 ouabain: KCC2 inhibitors and activators, ouabain retest, confirmation, HEK-KCC2 cells; raw Tl+ flux slope (below DMSO = inhibition, above = activation) at 10 µM; actives 48% (n = 3,700); shares compounds with Cl transport mod; HEK293-KCC2, thallium flux FluoZin2 fluorescence; bidirectional: low = inhibitor, high = activator;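 active = thallium flux slope beyond 3 SD from same-plate DMSO control mean in most replicates, usually higher, sometimes lower; inconclusive = repeat tests gave conflicting results; inactive = no significant difference from controls in most replicates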;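 note: slope of initial-normalized fluorescence between seconds 10 and 20 after thallium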
HEK counter2: native HEK Tl+ uptake effects, second counter-screen – HEK cells, counterscreen 2, counter-screen for KCC2 modulator project, confirmation; shares compounds with Cl transport mod; HEK293 parental, thallium flux FluoZin-2 fluorescence slope; thallium flux slope at 10 µM; actives 33% (n = 3,700); AID 1718, 2009;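 active = thallium flux slope above the same plate's solvent-control mean plus 3 SD in both duplicate wells; inconclusive = duplicate wells that disagreed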;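 note: run without ouabain in cells lacking the KCC2 cotransporter; slope of fluorescence scaled to its starting value between 10 and 20 s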
Active calls of the source: *.

Results for Cc1ccccc1-n1c(-c2csc3ccccc23)n[nH]c1=S ?
MT stabilizer: 4; bCat nuc transl: -3; WT yeast gro inh: 31; Cl transport mod: 15*; KCC2 secondary: 0.016*; KCC2 bumet counter: 0.045*; KCC2 sec2: 0.031; HEK293 Tl flux: 0.015*; KCC2 ouabain: 0.043*; HEK counter2: inconclusive

What do the screens show for `CCc1[nH]c(=S)c(C#N)c2c1CCCC2`?
MT stabilizer: 3; bCat nuc transl: -1; WT yeast gro inh: -4; Cl transport mod: 16*; Pf gametocyte: 6; KCC2 secondary: 0.0065; KCC2 bumet counter: 0.014*; KCC2 sec2: 0.031; HEK293 Tl flux: 0.017*; KCC2 ouabain: inconclusive; HEK counter2: 0.014*

How did N#C/C(=C\c1cn(-c2ccccc2)nc1-c1cccnc1)c1nnc2n1CCCCC2 do in these assays?
MT stabilizer: 2; WT yeast gro inh: 7; Pf gametocyte: 5; KCC2 secondary: 0.0057; KCC2 bumet counter: 0.0047; KCC2 sec2: 0.024*; HEK293 Tl flux: 0.0085; KCC2 ouabain: inconclusive; HEK counter2: 0.01

Results for COc1ccc2[nH]c(C)c(CCN(Cc3cccs3)C(=S)Nc3ccccc3)c2c1 ?
MT stabilizer: 4; bCat nuc transl: -2; WT yeast gro inh: 42; Cl transport mod: 0.0043

Results for CCOc1ccc(CCNC(=O)C2CCCN2C(=O)OCc2ccccc2)cc1OCC (stereo not given) ?
MT stabilizer: 2; bCat nuc transl: 1; WT yeast gro inh: -12; Cl transport mod: -1; Pf gametocyte: -19

How did Cc1ccc(Nc2nnc(SCC(=O)Nc3cccc(S(=O)(=O)NC4=NCCCCC4)c3)s2)c(C)c1 do in these assays?
MT stabilizer: 5; bCat nuc transl: 0; WT yeast gro inh: 3; Cl transport mod: 1.3; Pf gametocyte: 10; KCC2 secondary: 0.0072; KCC2 bumet counter: 0.0048; KCC2 sec2: 0.03; HEK293 Tl flux: 0.0052*; KCC2 ouabain: 0.017*; HEK counter2: 0.009

What do the screens show for `CN(C(=O)COC(=O)CNC(=O)C12CC3CC(CC(C3)C1)C2)C1CCS(=O)(=O)C1` (stereo not given)?
MT stabilizer: 3; bCat nuc transl: 0; WT yeast gro inh: -4; Cl transport mod: 0.59; Pf gametocyte: 22

What do the screens show for `CCCC(=O)Oc1ccc(-c2nccc(C(OC)OC)n2)cc1`?
MT stabilizer: 4; bCat nuc transl: -3; WT yeast gro inh: -2; Cl transport mod: -0.9; Pf gametocyte: 17

How did O=C(O)c1ccccc1-c1ccccc1C(=O)Nc1cccc(-c2nc3ccccc3o2)c1 do in these assays?
MT stabilizer: 1; bCat nuc transl: 1; WT yeast gro inh: 18; Cl transport mod: -5.8*; KCC2 secondary: 0.0064; KCC2 bumet counter: 0.0057*; KCC2 sec2: 0.026*; HEK293 Tl flux: inconclusive; KCC2 ouabain: 0.013*; HEK counter2: inconclusive

Results for Cc1cc(C)cc(-n2cc(C(=O)O)c(=O)cc2C)c1 ?
MT stabilizer: 3; bCat nuc transl: -3; WT yeast gro inh: 6; Cl transport mod: 0.23; Pf gametocyte: -1

What do the screens show for `CCOC(=O)c1c(NC(=O)CC2SC(N)=NC2=O)sc2c1CCCC2` (stereo not given)?
MT stabilizer: 1; bCat nuc transl: 0; WT yeast gro inh: 10; Cl transport mod: -3.8*; KCC2 secondary: 0.0066; KCC2 bumet counter: 0.0047; KCC2 sec2: 0.03; HEK293 Tl flux: inconclusive; KCC2 ouabain: 0.019; HEK counter2: 0.0098

How did c1ccc(Cn2c(SCc3nc4ccccc4s3)nnc2-c2ccco2)cc1 do in these assays?
MT stabilizer: 4; bCat nuc transl: -1; WT yeast gro inh: 11; Cl transport mod: -3.4*; Pf gametocyte: -6; KCC2 secondary: 0.0063; KCC2 bumet counter: inconclusive; KCC2 sec2: 0.027*; HEK293 Tl flux: 0.0053*; KCC2 ouabain: inconclusive; HEK counter2: 0.0076*

What do the screens show for `C/C(=N\NC(=O)CN1CCOCC1)C(C)(C)C`?
MT stabilizer: 2; bCat nuc transl: -1; WT yeast gro inh: -11; Pf gametocyte: 6

How did CCOC(=O)c1ccc(NC(=O)COC(=O)Cc2csc(-c3ccccc3)n2)cc1 do in these assays?
MT stabilizer: 2; bCat nuc transl: 0; WT yeast gro inh: 18; Cl transport mod: -4.9*; Pf gametocyte: 3; KCC2 secondary: 0.0061*; KCC2 bumet counter: 0.015*; KCC2 sec2: inconclusive; HEK293 Tl flux: 0.011*; KCC2 ouabain: 0.016*; HEK counter2: 0.011

How did CC(=O)N1/C(=C/c2ccc(N(C)C)cc2)C(=O)c2ccccc21 do in these assays?
MT stabilizer: 20*; bCat nuc transl: 2; WT yeast gro inh: 63*; Cl transport mod: -0.72; Pf gametocyte: -12

How did CC(=O)c1cccc(Nc2c([N+](=O)[O-])c(=O)oc3ccccc23)c1 do in these assays?
bCat nuc transl: 1; Cl transport mod: -0.42; Pf gametocyte: 25

What do the screens show for `Fc1ccc(COc2ccc3ccccc3c2CNc2nn[nH]n2)cc1`?
MT stabilizer: 4; bCat nuc transl: 9; WT yeast gro inh: 0; Cl transport mod: -4.6*; KCC2 secondary: 0.0061; KCC2 bumet counter: 0.0046; KCC2 sec2: 0.021*; HEK293 Tl flux: inconclusive; KCC2 ouabain: 0.0092*; HEK counter2: inconclusive

Screening results: PubChem BioAssay, several laboratories
